Experimental findings from ChEMBL document CHEMBL2046332, “Substrate analog studies of the ω-regiospecificity of Mycobacterium tuberculosis cholesterol metabolizing cytochrome P450 enzymes CYP124A1, CYP125A1 and CYP142A1” (Bioorg Med Chem, 2012) are described below.

The structures appear in SMILES notation. Calls of active or inactive are those of the source. The calls are words filed in the database; no cut-off is given here.

Series [1] deals with Mycobacterium tuberculosis. Briefly: Activity of Mycobacterium tuberculosis CYP124A1 assessed as relative apparent turnover number at 50 uM incubated for 1 hr at 25 degC by GC-MS method relative to cholesterol.
The nature of series [2]: Binding affinity to Mycobacterium tuberculosis CYP124A1 by UV-visible spectrophotometry. The following applies: read-out: Kd(app). The gist of the method:
(§1)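 Spectral titration of each P450 with steroid solubilised in methyl β-cyclodextrin. Ligand-induced low-spin/high-spin shifts were followed in the Soret region and at ~650 nm to assign binding type. Absolute spectra of the P450–steroid complexes were also examined.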

Series [3] concerns Mycobacterium tuberculosis. Briefly: Binding affinity to Mycobacterium tuberculosis CYP142A1 assessed as type 1 binding mode at 0.05 to 0.2 uM by UV-visible spectrophotometry. The procedure, abridged: as §1
The test system of series [4] is Mycobacterium tuberculosis. Briefly: Binding affinity to Mycobacterium tuberculosis CYP124A1 assessed as type 1 binding mode at 0.05 to 0.2 uM by UV-visible spectrophotometry. The procedure, abridged: as §1
In series [5] the test system is Mycobacterium tuberculosis. Briefly: Activity of Mycobacterium tuberculosis CYP124A1 assessed as apparent turnover number at 50 uM incubated for 1 hr at 25 degC by GC-MS method. The procedure, abridged:
(§2)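 Each P450 (250 nM) was incubated with 50 μM substrate, 5 μg catalase, 50 μg/mL ferredoxin, 0.16 U/mL ferredoxin-NADP+ reductase, and an NADPH-regenerating system (1 mM glucose-6-phosphate, 2.4 U/mL G6P dehydrogenase, 5 mM MgCl2, 800 μM NADP+). Buffer was 50 mM potassium phosphate pH 7.5, 25 °C, 1 h. Quenched with HCl, extracted into hexanes, TMS-derivatised, GC-MS. Controls lacked P450 or NADPH.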

Series [6] concerns the target T1, Steroid C26-monooxygenase (Mycobacterium tuberculosis, UniProt P9WPP1).
T1 sequence (P9WPP1 whole entry): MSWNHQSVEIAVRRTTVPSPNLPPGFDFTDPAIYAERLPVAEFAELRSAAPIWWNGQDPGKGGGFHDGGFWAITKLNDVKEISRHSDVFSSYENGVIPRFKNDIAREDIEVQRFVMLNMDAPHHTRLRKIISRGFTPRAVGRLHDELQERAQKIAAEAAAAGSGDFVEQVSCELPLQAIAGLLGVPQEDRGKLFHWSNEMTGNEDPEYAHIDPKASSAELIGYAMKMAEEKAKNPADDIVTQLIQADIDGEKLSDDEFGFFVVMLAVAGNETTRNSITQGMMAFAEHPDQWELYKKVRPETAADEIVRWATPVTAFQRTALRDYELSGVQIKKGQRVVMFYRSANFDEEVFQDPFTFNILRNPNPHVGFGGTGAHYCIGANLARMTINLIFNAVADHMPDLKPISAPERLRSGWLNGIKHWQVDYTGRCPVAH
Briefly: Binding affinity to Mycobacterium tuberculosis CYP125A1 assessed as type 1a binding mode at > 0.05 to 0.2 uM by UV-visible spectrophotometry. The procedure, abridged: as §1

The subject of series [7] is Mycobacterium tuberculosis. Briefly: Activity of Mycobacterium tuberculosis CYP142A1 assessed as relative apparent turnover number at 50 uM incubated for 1 hr at 25 degC by GC-MS method relative to cholesterol.
In series [8] the test system is Mycobacterium tuberculosis. Briefly: Activity of Mycobacterium tuberculosis CYP142A1 assessed as apparent turnover number at 50 uM incubated for 1 hr at 25 degC by GC-MS method. The procedure, abridged:
as §2

In series [9] the target is T1, Steroid C26-monooxygenase. Briefly: Activity of Mycobacterium tuberculosis CYP125A1 assessed as relative apparent turnover number at 50 uM incubated for 1 hr at 25 degC by GC-MS method relative to cholesterol.
In series [10] the target is T1, Steroid C26-monooxygenase. Description: Binding affinity to Mycobacterium tuberculosis CYP125A1 by UV-visible spectrophotometry. Particulars: read-out: Kd(app). The procedure, abridged: as §1
The target of series [11] is T1, Steroid C26-monooxygenase. Description: Activity of Mycobacterium tuberculosis CYP125A1 assessed as apparent turnover number at 50 uM incubated for 1 hr at 25 degC by GC-MS method. The procedure, abridged: as §2
Series [12] deals with Mycobacterium tuberculosis. Description: Time dependent inhibition of Mycobacterium tuberculosis CYP142A1 at 50 uM incubated up to 3 hrs by HPLC. The procedure, abridged: (§3)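 P450 (5 μM) was pre-incubated with 50 μM test sterol in 50 mM potassium phosphate pH 7.5 with ferredoxin, reductase, catalase and NADPH-regenerating system. Controls received MβCD vehicle only. Aliquots taken over time were diluted twenty-fold into buffer with 50 μM cholest-4-en-3-one, spinach ferredoxin, reductase and 1 mM NADPH, run 10 min at 25 °C, and analysed by HPLC. Residual activity = % of control.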

The subject of series [13] is Mycobacterium tuberculosis. Briefly: Time dependent inhibition of Mycobacterium tuberculosis CYP124A1 at 50 uM incubated up to 3 hrs by HPLC. The procedure, abridged: as §3
Series [14] has as its target T1, Steroid C26-monooxygenase. Description: Binding affinity to Mycobacterium tuberculosis CYP125A1 assessed as type 1 binding mode at 0.05 to 0.2 uM by UV-visible spectrophotometry. The gist of the method: as §1
Series [15] is described as follows: Binding affinity to Mycobacterium tuberculosis CYP142A1 by UV-visible spectrophotometry. Particulars: read-out: Kd(app). The procedure, abridged: as §1
Series [16] has as its system Mycobacterium tuberculosis. Description: Binding affinity to Mycobacterium tuberculosis CYP124A1 assessed as type 1a binding mode at > 0.05 to 0.2 uM by UV-visible spectrophotometry. The procedure, abridged: as §1

In the case of `C=C(C)CCC[C@@H](C)[C@H]1CC[C@H]2[C@@H]3CC=C4C[C@@H](O)CC[C@]4(C)[C@H]3CC[C@]12C`, the Activity is 26.2% in series [1], “Active” in series [6], 6.7% in [7] and 37% in series [9]. The Kd was determined as 150 nM in series [2] and 250 nM in series [10]. The outcome in series [3] and in [4] was Active. For the same compound, the Kcat(app) amounted to 0.4 min⁻¹ in [5], 1.1 min⁻¹ in [8] and 10.7 min⁻¹ in series [11].

In the case of `C=CCCC[C@@H](C)[C@H]1CC[C@H]2[C@@H]3CC=C4C[C@@H](O)CC[C@]4(C)[C@H]3CC[C@]12C`, the inhibition result in series [12] and in series [13] was “inactive” in each case. In addition, the Activity in series [1] is 1.9%; in [7], 6.7%; in series [14], “Active”; in series [9] it was 8%. For the same compound, the outcome in series [3] and in series [4] was Active. The results for the Kcat(app) in series [5], in series [8] and in series [11] were 0.03 min⁻¹, 1.1 min⁻¹ and 2.2 min⁻¹, respectively.

On to `CC=C(C)CCC[C@@H](C)[C@H]1CC[C@H]2[C@@H]3CC=C4C[C@@H](O)CC[C@]4(C)[C@H]3CC[C@]12C` (mixture of isomers), for which the Activity was 22.4% in series [1], “Active” in [14] and 29.9% in series [9]. Moreover, the result in series [3], in series [4] and in [16] was Active. For the same compound, the Kd in series [15] stood at 160 nM; in [10], 450 nM. For the same compound, the values for the Kcat(app) in series [5] and in [11] were 0.3 min⁻¹ and 8.1 min⁻¹, respectively.
